Experiments:
[1] = system: CCRF-CEM; assay: Cytotoxicity against chemosensitive CEM-T lymphoblastc leukemia cell line.; format: functional, Homo sapiens
Method in brief: (§1)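 Cells were kept in DMEM/RPMI 1640 with 10% fetal calf serum, 2 mM glutamine and antibiotics. They were seeded at 2500–30 000 cells/well according to growth characteristics and preincubated 24 h at 37 °C, 5% CO2. Four-fold compound dilutions were tested in duplicate for 72 h. MTT was then added for 1–4 h, the formazan was dissolved in 10% SDS (pH 5.5) overnight, and OD was read at 540 nm. Survival was taken relative to mean control, and TCS50 was derived from dose–response curves.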

[2] = system: B16; assay: Tested for cytotoxicity against mouse melanoma B16F cell line; format: functional; method in brief: as §1
[3] = system: MDA-MB-238; assay: Tested for cytotoxicity against human breast cancer MDA-MB-238 cell line; format: functional; method in brief: as §1
[4] = system: U2OS; assay: Tested for cytotoxicity against human osteosarcoma U2OS cell line; format: functional; method in brief: as §1
[5] = system: CEM-DNR; assay: Tested for cytotoxicity against human T-lymphoblastic leukemia CEM-DNR bulk cell line; format: functional; method in brief: as §1
[6] = system: K562; assay: Tested for cytotoxicity against human […] leukemia K562-GEM cell line; format: functional; method in brief: as §1
[7] = species on record: Homo sapiens; assay: Tested for cytotoxicity against human normal lymphocytes; format: functional; method in brief: as §1
[8] = system: CEM-VCR 1/F3; assay: Tested for cytotoxicity against human T-lymphoblastic leukemia CEM-VCR 1/F3 cell line; format: functional; method in brief: as §1
[9] = system: SK-MEL3; assay: Tested for cytotoxicity against human melanoma MEL-3 cell line; format: functional; method in brief: as §1
[10] = system: MCF7; assay: Tested for cytotoxicity against human breast cancer MCF-7 cell line; format: functional; method in brief: as §1
[11] = system: HepG2; assay: Tested for cytotoxicity against human hepatocellular carcinoma HepG2 cell line; format: functional; method in brief: as §1
[12] = system: HT-29; assay: Tested for cytotoxicity against human colon cancer HT-29 cell line; format: functional; method in brief: as §1
[13] = system: CEM-VCR; assay: Tested for cytotoxicity against human T-lymphoblastic leukemia CEM-VCR bulk cell line; format: functional; method in brief: as §1
[14] = system: OVCAR-3; assay: Tested for cytotoxicity against human ovarian cancer OVCAR-3 cell line; format: functional; method in brief: as §1
[15] = system: K562; assay: Tested for cytotoxicity against human […] leukemia K562-ARA-C cell line; format: functional; method in brief: as §1
[16] = system: K562; assay: Tested for cytotoxicity against human […] leukemia K562-FLU D-CEM cell line; format: functional
Method in brief: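 Cytotoxicity by MTT in fludarabine-resistant K562 subline (K562-FLUD), cultured in DMEM/RPMI 1640 with 10% fetal calf serum. Cells seeded at 2500–30 000/well, preincubated 24 h at 37 °C, 5% CO2. Fourfold dilutions in duplicate, 72 h exposure. MTT 1–4 h, formazan dissolved in 10% SDS overnight, OD 540 nm. Survival relative to control; TCS50 taken from dose–response curves.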

[17] = system: BT-549; assay: Tested for cytotoxicity against human breast cancer BT549 cell line; format: functional; method in brief: as §1
[18] = system: LNCaP; assay: Tested for cytotoxicity against human prostate cancer LNCaP cell line; format: functional; method in brief: as §1
[19] = system: CCRF-CEM; assay: Tested for cytotoxicity against human T-lymphoblastic leukemia CEM cell line; format: functional; method in brief: as §1
[20] = system: CEM-DNR; assay: Tested for cytotoxicity against human T-lymphoblastic leukemia CEM-DNR 1/C2 cell line; format: functional; method in brief: as §1
[21] = system: U-87 MG; assay: Tested for cytotoxicity against human glioblastoma U87MG cell line; format: functional, U-87MG ATCC; method in brief: as §1
[22] = system: K562; assay: Tested for cytotoxicity against human […] leukemia K562-CdA cell line; format: functional; method in brief: as §1
[23] = system: CEM-VCR 1/D/5; assay: Tested for cytotoxicity against human T-lymphoblastic leukemia CEM-VCR 1/D5 cell line; format: functional; method in brief: as §1
[24] = system: K562; assay: Tested for cytotoxicity against human […] leukemia K562 cell line; format: functional; method in brief: as §1
[25] = system: A549; assay: Tested for cytotoxicity against human lung adenocarcinoma A549 cell line; format: functional; method in brief: as §1
[26] = system: DU-145; assay: Tested for cytotoxicity against human prostate cancer DU145 cell line; format: functional; method in brief: as §1
[27] = system: B16; assay: Tested for cytotoxicity against mouse melanoma B16 cell line; format: functional; method in brief: as §1
[28] = system: SW-620; assay: Tested for cytotoxicity against human colon cancer SW620 cell line; format: functional; method in brief: as §1
[29] = system: SAOS-2; assay: Tested for cytotoxicity against human […] Saos2 cell line; format: functional; method in brief: as §1
[30] = system: NIH3T3; assay: Tested for cytotoxicity against mouse immortalized fibroblast NIH3T3 cell line; format: functional; method in brief: as §1

COC(=O)C[C@]1(C(=O)OC)CC[C@]2(C)[C@H](CC[C@@H]3[C@@]4(C)CC[C@H](OC(C)=O)C(C)(C)[C@@H]4CC[C@]32C)C1=O
TCS50 [1]: >250 µM

CC(=O)O[C@H]1CC[C@]2(C)[C@H]3CC[C@@H]4C5=C(C(C)C)C(=O)C[C@]5(CO)CC[C@@]4(C)[C@]3(C)CC[C@H]2C1(C)C
TCS50 [1]: 232 µM

CC(=O)O[C@H]1CC[C@]2(C)[C@H]3CC[C@@H]4C5=C(C(C)C)C(=O)C[C@]5(C(=O)OCOC(=O)C(C)(C)C)CC[C@@]4(C)[C@]3(C)CC[C@H]2C1(C)C
TCS50 [1]: 62.7 µM

COC(=O)[C@@]12CC[C@]3(C)[C@H](CC[C@@H]4[C@@]5(C)CC[C@H](OC(C)=O)C(C)(C)[C@@H]5CC[C@]43C)C1=C(C(C)C)C(=O)C2
TCS50 [1]: 20.4 µM

CC(=O)O[C@H]1CC[C@]2(C)[C@H]3CC[C@@H]4C5=C(C(C)C)C(=O)C(=O)[C@]5(C(=O)OCOC(=O)C(C)(C)C)CC[C@@]4(C)[C@]3(C)CC[C@H]2C1(C)C
TCS50 [1]: 105.4 µM

CCOC[C@@H]1CC[C@]2(C)[C@H](CC[C@@H]3[C@@]4(C)CC[C@H](OC(C)=O)C(C)(C)[C@@H]4CC[C@]32C)C1=O
TCS50 [1]: 50 µM

CC(=O)OCOC(=O)[C@@]12CC[C@]3(C)[C@H](CC[C@@H]4[C@@]5(C)CC[C@H](OC(C)=O)C(C)(C)[C@@H]5CC[C@]43C)C1=C(C(C)C)C(=O)C2=O
TCS50 [1]: 3 µM

C=C1CC[C@]2(C)[C@H](CC[C@@H]3[C@@]4(C)CC[C@H](OC(C)=O)C(C)(C)[C@@H]4CC[C@]32C)C1=O
TCS50 [1]: >250 µM

COC(=O)C[C@@H]1CC[C@]2(C)[C@H](CC[C@@H]3[C@@]4(C)CC[C@H](OC(C)=O)C(C)(C)[C@@H]4CC[C@]32C)C1=O
TCS50 [1]: 106 µM

CC(=O)OCOC(=O)[C@@]12CC[C@]3(C)[C@H](CC[C@@H]4[C@@]5(C)CC[C@H](OC(C)=O)C(C)(C)[C@@H]5CC[C@]43C)C1=C(C(C)C)C(=O)C2
TCS50 [1]: >250 µM

CC(=O)OC[C@@]1(C(=O)C(=O)C(=O)C(C)C)CC[C@]2(C)[C@H](CC[C@@H]3[C@@]4(C)CC[C@H](OC(C)=O)C(C)(C)[C@@H]4CC[C@]32C)C1=O
TCS50 [1]: 71 µM

CC(=O)OC[C@]12C=CC(C(C)C)=C1[C@H]1CC[C@@H]3[C@@]4(C)CC[C@H](OC(C)=O)C(C)(C)[C@@H]4CC[C@@]3(C)[C@]1(C)CC2
TCS50 [1]: >250 µM

CC(=O)OC[C@@]12CC[C@]3(C)[C@H](CC[C@@H]4[C@@]5(C)CC[C@H](OC(C)=O)C(C)(C)[C@@H]5CC[C@]43C)C1=C(C(C)C)C(=O)C2=O
TCS50 [1]: 66 µM

CC(=O)OC[C@@]1(CC(=O)O)CC[C@]2(C)[C@H](CC[C@@H]3[C@@]4(C)CC[C@H](OC(C)=O)C(C)(C)[C@@H]4CC[C@]32C)C1=O
TCS50 [1]: 5 µM

CC(=O)OC[C@@]1(CC(=O)C(=O)C(C)C)CC[C@]2(C)[C@H](CC[C@@H]3[C@@]4(C)CC[C@H](OC(C)=O)C(C)(C)[C@@H]4CC[C@]32C)C1=O
TCS50 [1]: >250 µM

COC(=O)C[C@]1(C(=O)OCOC(C)=O)CC[C@]2(C)[C@H](CC[C@@H]3[C@@]4(C)CC[C@H](OC(C)=O)C(C)(C)[C@@H]4CC[C@]32C)C1=O
TCS50 [1]: 94 µM

CC(=O)O[C@H]1CC[C@]2(C)[C@H]3CC[C@@H]4C(=O)CCC[C@@]4(C)[C@]3(C)CC[C@H]2C1(C)C
TCS50 [1]: >250 µM

CC(=O)O[C@H]1CC[C@]2(C)[C@H]3CC[C@@H]4C5=C(C(C)C)C(=O)C[C@]5(C(=O)O)CC[C@@]4(C)[C@]3(C)CC[C@H]2C1(C)C
TCS50 [1]: >250 µM

CC(=O)OC[C@@]12CC[C@]3(C)[C@H](CC[C@@H]4[C@@]5(C)CC[C@H](OC(C)=O)C(C)(C)[C@@H]5CC[C@]43C)C1=C(C(C)C)C(=O)C2
TCS50 [1]: 14 µM

COC(=O)[C@]1(COC(C)=O)CC[C@]2(C)[C@H](CC[C@@H]3[C@@]4(C)CC[C@H](OC(C)=O)C(C)(C)[C@@H]4CC[C@]32C)C1=O
TCS50 [1]: 120 µM

COC(=O)C[C@]1(COC(C)=O)CC[C@]2(C)[C@H](CC[C@@H]3[C@@]4(C)CC[C@H](OC(C)=O)C(C)(C)[C@@H]4CC[C@]32C)C1=O
TCS50 [1]: >250 µM

CC(=O)O[C@H]1CC[C@]2(C)[C@H]3CC[C@@H]4C(=O)[C@]5(CC[C@@]4(C)[C@]3(C)CC[C@H]2C1(C)C)COC(=O)C5
TCS50 [1]: >250 µM

CC(=O)O[C@H]1CC[C@]2(C)[C@H]3CC[C@H](C(=O)OCOC(=O)C(C)(C)C)[C@@](C)(CCC(=O)OCOC(=O)C(C)(C)C)[C@]3(C)CC[C@H]2C1(C)C
TCS50 [1]: >250 µM

CC(=O)O[C@H]1CC[C@]2(C)[C@H]3CC[C@@H]4C(=O)[C@@](CC(=O)C(=O)C(C)C)(C(=O)OCOC(=O)C(C)(C)C)CC[C@@]4(C)[C@]3(C)CC[C@H]2C1(C)C
TCS50 [1]: >250 µM

COC(=O)[C@@]1(CC(=O)O)CC[C@]2(C)[C@H](CC[C@@H]3[C@@]4(C)CC[C@H](OC(C)=O)C(C)(C)[C@@H]4CC[C@]32C)C1=O
TCS50 [1]: 110 µM

COC(=O)C[C@]1(C(=O)OCOC(=O)C(C)(C)C)CC[C@]2(C)[C@H](CC[C@@H]3[C@@]4(C)CC[C@H](OC(C)=O)C(C)(C)[C@@H]4CC[C@]32C)C1=O
TCS50 [1]: 99 µM

COC(=O)CC[C@]1(C)[C@@H](C(=O)OC)CC[C@@H]2[C@@]3(C)CC[C@H](OC(C)=O)C(C)(C)[C@@H]3CC[C@]21C
TCS50 [1]: >250 µM

CC(=O)O[C@H]1CC[C@]2(C)[C@H]3CC[C@H](C(=O)O)[C@@](C)(CCC(=O)O)[C@]3(C)CC[C@H]2C1(C)C
TCS50 [1]: >250 µM

CC(=O)OCOC(=O)[C@]1(COC(C)=O)CC[C@]2(C)[C@H](CC[C@@H]3[C@@]4(C)CC[C@H](OC(C)=O)C(C)(C)[C@@H]4CC[C@]32C)C1=O
TCS50 [1]: 86 µM

COC(=O)[C@@]12CC[C@]3(C)[C@H](CC[C@@H]4[C@@]5(C)CC[C@H](OC(C)=O)C(C)(C)[C@@H]5CC[C@]43C)C1=C(C(C)C)C(=O)OC2=O
TCS50 [1]: 127 µM

CC(=O)OC[C@@]12CC[C@]3(C)[C@H](CC[C@@H]4[C@@]5(C)CC[C@H](OC(C)=O)C(C)(C)[C@@H]5CC[C@]43C)C1=C(C(C)C)C(=O)OC2=O
TCS50 [1]: >250 µM

C=C(C)[C@@H]1CC[C@]2(C(=O)O)CC[C@]3(C)[C@H](CC[C@@H]4[C@@]5(C)CC[C@H](O)C(C)(C)[C@@H]5CC[C@]43C)[C@@H]12 [BETULINIC ACID]
TCS50 [2]: 4.6 µM | TCS50 [3]: 195 µM | TCS50 [4]: >250 µM | TCS50 [5]: >250 µM | TCS50 [6]: 101 µM | TCS50 [7]: >250 µM | TCS50 [8]: 19.1 µM | TCS50 [9]: 2.65 µM | TCS50 [10]: 194 µM | TCS50 [11]: 3.61 µM | TCS50 [12]: >250 µM | TCS50 [1]: 20 µM | TCS50 [13]: 68.5 µM | TCS50 [14]: 164 µM | TCS50 [15]: >250 µM | TCS50 [16]: >250 µM | TCS50 [17]: >250 µM | TCS50 [18]: 244 µM | TCS50 [19]: >250 µM | TCS50 [20]: >250 µM | TCS50 [21]: >228 µM | TCS50 [22]: >250 µM | TCS50 [23]: 24.1 µM | TCS50 [24]: 53.9 µM | TCS50 [25]: 79.3 µM | TCS50 [26]: 241 µM | TCS50 [27]: 30.5 µM | TCS50 [28]: >250 µM | TCS50 [29]: >250 µM | TCS50 [30]: >250 µM

CC(=O)OCOC(=O)[C@@]1(CC(=O)C(=O)C(C)C)CC[C@]2(C)[C@H](CC[C@@H]3[C@@]4(C)CC[C@H](OC(C)=O)C(C)(C)[C@@H]4CC[C@]32C)C1=O
TCS50 [1]: 18 µM

COC(=O)[C@@]1(CC(=O)C(=O)C(C)C)CC[C@]2(C)[C@H](CC[C@@H]3[C@@]4(C)CC[C@H](OC(C)=O)C(C)(C)[C@@H]4CC[C@]32C)C1=O
TCS50 [1]: 107 µM
